CTSL1 counter = counter-screen for PFM18AAP inhibitors: inhibitors of F. hepatica cathepsin L1; recombinant F. hepatica cathepsin L1, Z-Leu-Arg-MCA fluorescence; 300,000 compounds, 0.49% hits; inhibition, % at 5.96 µM; AID 1906;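 active = inhibition above the mean of all tested compounds plus 3 SD, set per screening campaign, cut at about 17% in these data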;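 note: 0% = plate median of test compound wells and 100% = 1 µM Z-Phe-Ala-diazomethylketone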
MT1-MMP act inh = MT1-MMP (human) activation inhibition; P50281; HT1080 RFP-PRO-GFP cells, GFP/RFP ratio fluorescence, overnight; percent of plate control window, DMSO zero; GFP/RFP ratio change, % at 20 µM; 360,000 compounds, 0.061% hits;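 active = GFP/RFP ratio change of at least 30% with cell ATP level not reduced by more than half and red fluorescence within 50% of control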
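Material – HT1080 RFP-PRO-GFP cells · Control set – DMSO wells and RFP-L50D-GFP cells · Incubation – overnight cell settling, then overnight compound exposure, 37 °C, 5% CO2 · Compound dosing – single-point 20 µM compound, 1% DMSO · Read-out – GFP/RFP fluorescence ratio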
DAGLB inhibitor = diacylglycerol lipase beta (human) inhibition. Q8NCG7. HEK293T DAGLB membrane lysate, EnzChek fluorogenic substrate. inhibition, % at 5.17 µM. 340,000 compounds, 0.059% hits. AID 504411; in the data active = inhibition above about 34%;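 note: 0% = enzyme with vehicle and 100% = wells lacking enzyme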
NRP1-CendR mod = NRP-1/CendR interaction modulation | O14786 | FAM-RPARPAR peptide binding to NRP-1, fluorescence polarization | inhibition, % at 25 µM | 360,000 compounds, 0.85% hits | AID 602438;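 active = inhibition or corrected inhibition above about 18%, plus a signal ratio from 0.5 to 1.5, limit read from the data, passing the limit was not always enough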
Target sequence (O14786 whole entry, looked up): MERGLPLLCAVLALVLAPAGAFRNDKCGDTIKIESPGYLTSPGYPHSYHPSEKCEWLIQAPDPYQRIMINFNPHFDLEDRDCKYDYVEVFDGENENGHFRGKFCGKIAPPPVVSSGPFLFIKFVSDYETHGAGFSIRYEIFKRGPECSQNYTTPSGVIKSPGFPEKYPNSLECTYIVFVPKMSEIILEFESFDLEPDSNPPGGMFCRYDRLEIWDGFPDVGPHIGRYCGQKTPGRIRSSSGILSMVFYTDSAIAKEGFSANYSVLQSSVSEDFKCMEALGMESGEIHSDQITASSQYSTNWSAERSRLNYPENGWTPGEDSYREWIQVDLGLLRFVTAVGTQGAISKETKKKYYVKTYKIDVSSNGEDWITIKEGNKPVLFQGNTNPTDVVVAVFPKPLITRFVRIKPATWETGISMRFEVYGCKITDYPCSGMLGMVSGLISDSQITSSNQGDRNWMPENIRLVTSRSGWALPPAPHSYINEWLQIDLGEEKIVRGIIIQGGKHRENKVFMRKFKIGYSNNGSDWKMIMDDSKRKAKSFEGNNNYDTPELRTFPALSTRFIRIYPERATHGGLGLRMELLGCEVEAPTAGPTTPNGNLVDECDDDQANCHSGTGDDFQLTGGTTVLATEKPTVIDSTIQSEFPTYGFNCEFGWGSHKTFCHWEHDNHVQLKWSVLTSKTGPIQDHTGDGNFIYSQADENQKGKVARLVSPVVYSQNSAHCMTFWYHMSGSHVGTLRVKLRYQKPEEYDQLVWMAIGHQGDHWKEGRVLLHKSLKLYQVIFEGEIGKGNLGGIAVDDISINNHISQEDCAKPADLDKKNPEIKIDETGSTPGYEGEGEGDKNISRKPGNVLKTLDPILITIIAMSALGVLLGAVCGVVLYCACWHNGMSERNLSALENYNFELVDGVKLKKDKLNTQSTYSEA
UCH37 DUB inh = inhibitors of human deubiquitinating enzyme UCH37. 330,000 compounds, 0.33% hits. inhibition, % (concentration not given with the values). AID 588478. Q9Y5K5. purified proteasome/UCH37, Ub-AMC cleavage fluorescence;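 active = mean inhibition over replicate wells above about 20%, limit read from the data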;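 note: 0% = compound-free wells with enzyme and 100% = wells lacking proteasome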
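assay system = human UCH37 enzyme supplied as purified proteasome complex | amount = proteasome at 0.15 nM in the dispensed enzyme solution | schedule = 30 min compound-proteasome preincubation then 25 min substrate reaction, room temperature | measured by = fluorescence, ex 355 nm, em 460 nm | benchmarks = no-proteasome wells (full inhibition) and compound-free wells (no inhibition)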
* = called active by the depositor; i = inactive; . = not tested or not shown. Most compounds without a hit are left out; they make up all but 1.5% or so of the library.

SMILES	CTSL1 counter	MT1-MMP act inh	DAGLB inhibitor	NRP1-CendR mod	UCH37 DUB inh
CN(C)C=NC(=O)c1cc(C(=O)c2ccc(Cl)cc2)c[nH]1	18*	-4	1	10	5
CCn1cc(C=NNC(=O)c2ccc3c(c2)c(C)c(C)n3Cc2ccccc2)c(C)n1	.	.	.	.	-2
O=C(COc1ccc(-c2ccccc2)cc1)NN=Cc1ccccc1Br	.	.	.	.	4
Nc1ccc2cccc(O)c2c1	.	15	5	28*	-8
CC(=O)Nc1ccc(NC(=S)NC(=O)C2CC2)cc1	30*	-1	-2	8	.
CC(=NNc1nc2ccccc2nc1C)c1ccccc1O	.	.	.	.	7
O=c1[nH]c(NN=Cc2ccc(F)cc2)nc2ccccc12	.	.	.	.	1
O=C1Cc2ccccc2C(=O)N1Cc1ccccc1	1	-1	-7	-2	26*
O=C(NCc1ccco1)/C(=C/C=C/c1ccccc1)NC(=O)c1ccco1	27*	-3	-1	-5	9
CC1CCc2[nH]c3ccc(C(=O)O)cc3c2C1 (stereo not drawn)	0	1	0	-4	4
COc1cccc(-c2cc(C(=O)N3CCc4ccccc4C3)no2)c1	2	3	-5	-10	22*
NC(=NOC(=O)c1ccc([N+](=O)[O-])cc1)c1ccccn1	.	.	.	.	1
COc1ccc(-c2cc(C(F)(F)F)c3c(N)c(C(=O)NCCSC)sc3n2)cc1	7	-57	-2	-38	-18
CCOC(=O)C(NC(=O)CC(C)C)(Nc1sc(C)c(CC)c1C#N)C(F)(F)F (stereo not drawn)	4	-11	2	24*	1
CN(C)C=Nc1nc2nccc(-c3ccc(Cl)cc3)n2n1	.	.	.	.	i
Cc1ccc(C(=O)N2CCN(c3ccc(C(F)(F)F)cn3)CC2)c(C)c1	-2	-5	-9	38*	2
COCCNC(=O)c1onc(CSc2cc(C)cc(C)c2)c1C(=O)O	-2	2	3	18	34*
COc1ccc(C2CC(C(F)(F)F)n3nc(CO)c(Cl)c3N2)cc1OC (stereo not drawn)	4	-9	0	-1	6
O=C(COC(=O)Cc1cccs1)NCc1ccc(F)cc1	-26	3	2	25*	0
COc1ccc(C=NNC(=O)c2ccc(-c3ccccc3)cc2)c(OC)c1OC	.	.	.	.	-41
COc1ccc(F)cc1CSc1nnnn1-c1ccc(O)cc1	2	-1	-1	23*	1
CCOc1cccc(-c2c(C(=O)NN=Cc3ccc(Br)cc3)nnn2-c2nonc2N)c1	.	.	.	.	7
CC(C(=O)NNS(=O)(=O)c1cccc(C(F)(F)F)c1)n1nnc(N2CCOCC2)n1 (stereo not drawn)	59*	-2	1	-6	5
Cc1ccc(C(=O)COC(=O)c2cc(Cl)ccc2O)cc1[N+](=O)[O-]	2	0	-1	45*	1
CC(NC1=CC(=O)c2cccnc2C1=O)C(O)c1ccccc1 (stereo not drawn)	.	9	-1	36*	.
SMILES	CTSL1 counter	MT1-MMP act inh	DAGLB inhibitor	NRP1-CendR mod	UCH37 DUB inh
COc1cccc(C=NNC(=O)Cn2ccnc2C)c1	.	.	.	.	6
COc1ccc(-c2nc(N)ncc2-c2csc(C)n2)c(O)c1	2	-1	1	-2	8
CCCC(=O)NCc1ccc2c(c1)cc(C)n2C	6	25	2	7	2
COc1cc(CC(=O)OCC(=O)N2CCCCC2C)cc(OC)c1OC (stereo not drawn)	1	2	1	2	0
COc1cccc(CC(=O)OCC(=O)N(C)CC(=O)Nc2ccccc2Cl)c1	.	-1	-1	20*	2
CCCN1CCC(=O)N([C@H](CSc2ccc(Br)cc2)c2ccccc2)CC1	-2	2	-3	24*	2
O=C(CSCc1ccc(Cl)cc1)NN=Cc1ccc(Cl)cc1Cl	.	.	.	.	5
O=C(N/N=C/c1ccc2c(c1)OCO2)c1cccc2ccccc12	4	-7	2	30*	.
COc1ccccc1NC1=C(C)C(=O)CC1	1	.	-6	10	3
CC(C)Cn1c(N)c(C=NNC(=O)c2ccc(Cl)cc2)c(=O)n(C)c1=O	.	.	.	.	-293
